Data as given in publication PMC9124159 (Molecular Diversity, 2022).
Values after ≈ are worked out from the molar mass of the structure shown. Values joined by “and” are separate entries in the source; they are usually repeats but may differ in a detail not shown here. Identical values can stand only once. “Also recorded” adds a separate entry of the source. Like-named read-outs stand apart in the source and are kept apart here.

Legend:
[1] = tested on: GFP reporter strain of Mtb (Mtb pMSp12: GFP); format: cell-based, Mycobacterium tuberculosis
[2] = tested on: Vero cell line; assay: MTT cytotoxicity assay, Vero cells; format: cell-based; conditions: 48 h
In short: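 Vero cells plated at 3.0 × 10³ cells/well, 24 h at 37 °C, 5% CO2. Then 48 h exposure to test compound at 1, 5 or 10 µM in 0.15% DMSO, triplicate technical repeats. Positive control was 0.2% Triton X-100 for 15 min. Cells PBS-rinsed, MTT 0.5 mg/ml final for 4 h, formazan dissolved in DMSO. Absorbance 560 nm against 630 nm background; survival vs untreated cells; SD, n = 3.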

[3] = tested on: BJ-5ta (hTERT immortalized Human skin fibroblasts); assay: MTT cytotoxicity assay, BJ-5ta cells; format: cell-based; conditions: BJ-5ta, 48 h, MTT
In short: (§1)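 BJ-5ta fibroblasts seeded at 1.8 × 10⁴ cells/well, 24 h at 37 °C, 5% CO2. Then exposed 48 h to test compound at 1, 5 or 10 µM in 0.15% DMSO, 3 technical repeats. Dead-cell control was 0.2% Triton X-100 for 15 min. After PBS rinses, MTT 0.5 mg/ml final for 4 h, formazan dissolved in DMSO. A560 minus A630, DMSO-blank-corrected, % of untreated cells; mean ± SD.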

[4] = MTT cytotoxicity assay, BJ-5ta cells; format: cell-based, Human; conditions: human, BJ-5ta cells (hTERT immortalized human skin fibroblasts)
In short: as §1

[5] = tested on: H37Rv strain of Mtb; conditions: H37Rv strain of Mtb in vitro; cited from earlier work

Row | Compound | MIC90 [1] | other results
1 | c1ccc(Nc2ncnc3[nH]ccc23)cc1 [Compound 1, N-phenyl-7H-pyrrolo[2,3-d]pyrimidin-4-amine] | 62.5 µM (≈ 13.1 µg/mL) | 
2 | Fc1cccc(Nc2ncnc3[nH]ccc23)c1 [Compound 3, N-(3-fluorophenyl)-7H-pyrrolo[2,3-d]pyrimidin-4-amine] | > 125 µM | 
3 | Brc1ccc(Nc2ncnc3[nH]ccc23)cc1 [Compound 10, N-(4-bromophenyl)-7H-pyrrolo[2,3-d]pyrimidin-4-amine] | 3.9 µM and 3.90 µM | 
4 | c1ccc(Oc2ccc(Nc3ncnc4[nH]ccc34)cc2)cc1 [Compound 11, N-(4-phenoxyphenyl)-7H-pyrrolo[2,3-d]pyrimidin-4-amine] | 0.488 µM (≈ 0.148 µg/mL) | Cytotoxicity (in words) [2]: no potential cytotoxicity risk; Cytotoxicity (in words) ([2]; listed as N-(4-phenoxy phenyl)-7H-pyrrolo[2,3-d]pyrimidin-4-amine): non-cytotoxic; Cell viability reduction ([2]; highest concentration tested (1, 5, 10 µM tested)): no cell viability reduction observed; MIC90 ([1]; […], no unit printed in the conclusion): 0.488; Cytotoxicity (in words) [3]: weakly cytotoxic; also recorded: weak cytotoxicity; viability at 48 h, 1 µM [4]: 115%
5 | c1nc(Nc2ccc(N3CCOCC3)cc2)c2cc[nH]c2n1 [Compound 15, N-(4-morpholinophenyl)-7H-pyrrolo[2,3-d]pyrimidin-4-amine] | 3.906 µM and 3.90 µM | 
6 | c1ccc(CCCNc2ncnc3[nH]ccc23)cc1 [Compound 22, N-(3-phenylpropyl)-7H-pyrrolo[2,3-d]pyrimidin-4-amine] | 14.45 µM (≈ 3.65 µg/mL) | 
7 | c1ccc(CCCCNc2ncnc3[nH]ccc23)cc1 [Compound 23, N-(4-phenylbutyl)-7H-pyrrolo[2,3-d]pyrimidin-4-amine] | 3.713 µM and 3.71 µM | 
8 | OCCNCCNc1ncnc2[nH]ccc12 [Compound 26, 2-((2-((7H-pyrrolo[2,3-d]pyrimidin-4-yl)amino)ethyl)amino)ethan-1-ol] | 125 µM (≈ 27.7 µg/mL) | 
9 | CC(C)OCCCNc1ncnc2[nH]ccc12 [Compound 27, N-(3-isopropoxypropyl)-7H-pyrrolo[2,3-d]pyrimidin-4-amine] | 125 µM (≈ 29.3 µg/mL) | 
10 | CO[C@H]1/C=C/O[C@@]2(C)Oc3c(C)c(O)c4c(O)c(c(/C=N/N5CCN(C)CC5)c(O)c4c3C2=O)NC(=O)/C(C)=C\C=C\[C@H](C)[C@H](O)[C@@H](C)[C@@H](O)[C@@H](C)[C@H](OC(C)=O)[C@@H]1C [RF, rifampicin] |  | MIC [5]: 0.09 µM (≈ 0.0741 µg/mL)
11 | N-(2-methoxy-4-nitrophenyl)-7H-pyrrolo[2,3-d]pyrimidin-4-amine [Compound 14] | > 125 µM | 
12 | N-(3-(trifluoromethyl)phenyl)-7,7a-dihydro-1H-pyrrolo[2,3-d]pyrimidin-4-amine [Compound 4] | 62.5 µM | 
13 | N-(3-morpholinopropyl)-7H-pyrrolo[2,3-d]pyrimidin-4-amine [Compound 28] | 125 µM | 
14 | N-(3-nitrophenyl)-7H-pyrrolo[2,3-d]pyrimidin-4-amine [Compound 13] | 62.5 µM | 
